Source: PubChem
Rows were chosen to be rich in hits. Some 4.2% of all compounds tested hit in one or more screens of this group.
GAA850 FXN act = activators of GAA850 frataxin (FXN) promoter; HEK293 lucGAA850 FXN promoter luciferase reporter, 24 h; percent of 10 µM SAHA response; activation, % at 6 µM; 360,000 tested, 0.56% active;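 active = activation above the average of all compounds screened plus 3 SD, cutoff fixed separately per campaign, cut at about 7.5% in these data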;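 also: 0% = DMSO wells and 100% = 10 µM SAHA wells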
AHR activator = activates the human aryl hydrocarbon receptor. P35869. AHR-responsive luciferase reporter cells, luminescence. activation, % at 5 µM. 320,000 tested, 2.5% active. AID 2796; in the data active = activation above about 47%;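 also: 0% = vehicle wells and 100% = reference agonist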
CTSL1 counter-1 = cathepsin L1 inhibition, PFM18AAP counter-screen; AID 1906; recombinant F. hepatica cathepsin L1, Z-Leu-Arg-MCA fluorescence; inhibition, % at 5.96 µM; 300,000 tested, 0.49% active;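 active = inhibition above the mean of all tested compounds plus 3 SD, set per screening campaign, cut at about 17% in these data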;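 also: 0% = plate median of test compound wells and 100% = 1 µM Z-Phe-Ala-diazomethylketone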
HDAC3 inhib = inhibitors of human histone deacetylase 3. O15379. inhibition, % at 8.3 µM. 320,000 tested, 0.15% active. AID 2718. recombinant HDAC3, fluorogenic peptide/trypsin coupled, fluorescence; in the data active = inhibition above about 26%, passing the limit was not always enough; inconclusive = no clear call, values can overlap the other calls
Target sequence (O15379 whole entry, looked up): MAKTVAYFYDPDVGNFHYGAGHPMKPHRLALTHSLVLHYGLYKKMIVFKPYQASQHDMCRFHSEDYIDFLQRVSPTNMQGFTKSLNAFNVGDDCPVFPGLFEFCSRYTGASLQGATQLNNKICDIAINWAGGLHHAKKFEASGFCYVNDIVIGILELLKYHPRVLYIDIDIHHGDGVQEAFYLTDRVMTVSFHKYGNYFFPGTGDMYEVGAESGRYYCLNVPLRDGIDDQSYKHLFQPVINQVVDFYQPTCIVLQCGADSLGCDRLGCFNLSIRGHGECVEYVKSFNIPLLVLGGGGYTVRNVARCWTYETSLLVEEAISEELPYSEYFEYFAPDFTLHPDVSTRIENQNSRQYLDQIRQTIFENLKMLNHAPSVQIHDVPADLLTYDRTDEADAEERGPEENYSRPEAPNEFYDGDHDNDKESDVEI
PfM18AAP inh-1 = PfM18AAP enzyme inhibition. inhibition, % at 7.35 µM. recombinant PfM18AAP, H-Glu-NHMec fluorogenic cleavage. 290,000 tested, 1.2% active;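 active = inhibition above the campaign mean inhibition over all tested compounds plus 3 SD, cut at about 28% in these data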;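 also: 0% = plate median of test compound wells and 100% = 2 mM ZnCl2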
SENP1 inh = SENP1 (human) catalytic domain inhibition; 360,000 tested, 0.21% active; inhibition, % at 10 µM; recombinant SENP1 catalytic domain, CyPet-SUMO1-YPet FRET cleavage; Q9P0U3;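 active = inhibition at least 30% at 10 µM, raw YFP signal under a set limit, fluorescence ratio 0.5 to 1.5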;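 also: 0% = enzyme with DMSO and 100% = no enzyme wells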
Target sequence (Q9P0U3 419-644 limits assumed): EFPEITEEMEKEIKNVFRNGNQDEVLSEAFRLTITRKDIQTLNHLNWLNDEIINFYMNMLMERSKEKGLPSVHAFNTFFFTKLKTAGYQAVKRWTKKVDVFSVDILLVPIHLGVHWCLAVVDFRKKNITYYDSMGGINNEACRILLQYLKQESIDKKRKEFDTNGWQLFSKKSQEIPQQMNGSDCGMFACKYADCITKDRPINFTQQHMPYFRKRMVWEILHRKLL
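Test system: human SENP1 catalytic domain; medium: Tris pH 8 buffer plus EDTA, NaCl, BME, BSA, NP40, catalase; incubation: 50 min reaction at room temperature; technique: FRET, CFP and YFP emission; controls: no-enzyme low control and enzyme-plus-DMSO high control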
PfM18AAP inh-2 = confirmation of Plasmodium falciparum M18 aspartyl aminopeptidase inhibitors | shares compounds with PfM18AAP inh-1 | AID 2170 | recombinant PfM18AAP, H-Glu-NHMec fluorogenic cleavage | inhibition, % at 7.35 µM | 2,400 tested, 28% active;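 active = mean inhibition over replicate wells above the hit cutoff set for the earlier primary screen, cut at about 29% in these data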;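 also: 0% = median of test compound wells and 100% = 2 mM ZnCl2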
CTSL1 counter-2 = Cathepsin L (human) inhibition, confirmation. AID 2178. inhibition, % at 5.96 µM. purified cathepsin L1, Z-Leu-Arg-MCA fluorescence. 2,400 tested, under 10 active. shares compounds with PfM18AAP inh-1;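 active = average inhibition across replicates above the hit cutoff set in the earlier primary screen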;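 also: 0% = median of test compound wells and 100% = Z-Phe-Ala-diazomethylketone 1 µM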
* hit, by the source's call; ? = inconclusive; nt = no result shown.

SMILES	GAA850 FXN act	AHR activator	CTSL1 counter-1	HDAC3 inhib	PfM18AAP inh-1	SENP1 inh	PfM18AAP inh-2	CTSL1 counter-2
O=C(O)c1ccccc1C(=O)OCCCc1ccncc1	0	1	1	-2	nt	1	nt	nt
CCCCCCCCN1C(=O)[C@H](CC(=O)NCCC(C)C)C[C@@]2(C(=O)OCC)CCC=C12	nt	nt	nt	nt	nt	-6	nt	nt
O=C(O)c1ccc(C=NNC(=O)c2cccc3ccccc23)cc1	2	nt	nt	nt	nt	-1	nt	nt
CCn1c(CSc2nc3ccccc3s2)nnc1SCC(=O)c1ccc(O)c(O)c1	2	9	-2	1	49*	2	30*	1
CC1CC(C)CN(S(=O)(=O)c2ccc(NN)nc2)C1 (centres undefined)	0	-1	-2	nt	46*	5	33*	1
Oc1ccc(-c2nc3ccccc3s2)c(O)c1	4	8	-1	-18	4	-7	nt	nt
Cc1ccc(O)c(Nc2c3ccccc3nc3ccccc23)c1	2	40	4	0	43*	-173	-48	5
CCN(CC)c1cccc(OC2=NS(=O)(=O)c3ccccc32)c1	3	4	0	-2	36*	-25	2	1
O=C(CN1CCOCC1)N/N=C/c1cc2ccccc2nc1Cl	0	1	0	1	0	1	nt	nt
CCCCN(C(=O)c1ccc2c(c1)OCCO2)c1c(N)n(CC(C)C)c(=O)[nH]c1=O	0	-1	1	nt	nt	-8	nt	nt
O=C(CCCn1c(SCC(=O)c2ccc(O)c(O)c2)nc2ccccc2c1=O)NCC1CCCO1 (centres undefined)	-2	-4	1	-1	53*	1	38*	3
CCN1C(=O)c2cccc3c(NC(=O)c4ccccc4)ccc1c23	0	31	1	7	-1	22	nt	nt
COc1ccc(Br)c(C(=O)OCC(=O)NC2CCCCCC2)c1	0	0	nt	3	nt	2	nt	nt
CCn1c(SCC(=O)c2ccc(O)c(O)c2)nnc1-c1ccccc1OC	0	16	-3	7	42*	1	23	2
Cc1c(Cl)cccc1NC(=O)c1ncn[nH]1	0	-3	1	-8	37*	3	36*	0
CC(=O)c1ccc(NC(=O)c2sc3nc(N4CCOCC4)c4c(c3c2N)CCCC4)cc1	2	0	1	4	43*	-96	4	4
O=C(Nc1ccc2c(c1)OCCO2)NC1(C(F)(F)F)Oc2ccccc2O1	-11	8	0	7	59*	2	16	5
O=C(NCCc1ccc(Cl)cc1)c1cnc2n(c1=O)CCS2	2	9	-4	6	nt	1	nt	nt
CCC(C)(C)n1nnnc1CN(Cc1cc2cc(OC)c(OC)cc2[nH]c1=O)C1CCCC1	3	4	5	-17	33*	-24	6	5
CC(=O)Nc1ccc2c(c1)C(N1CC3CCC(CC3)C1)c1ccccc1-2 (centres undefined)	-1	nt	nt	nt	nt	1	nt	nt
O=C(Nc1ccc(N2CCOCC2)c2nonc12)C1CCCC1	3	3	-4	0	0	5	nt	nt
Cc1nc(/C(=N/O)C(N)=O)cs1	-1	22	1	-1	48*	-2	38*	-1
CC1(C)Cc2c(sc3ncn4c(=S)[nH]nc4c23)CO1	3	0	0	15	43*	-4	30*	-1
S=c1nc(C2COc3ccccc3O2)[nH][nH]1 (centres undefined)	2	0	-1	8	35*	2	26	2
CC(C)C(=O)c1ccc(O)c(O)c1	4	2	-1	8	41*	3	21	1
SMILES	GAA850 FXN act	AHR activator	CTSL1 counter-1	HDAC3 inhib	PfM18AAP inh-1	SENP1 inh	PfM18AAP inh-2	CTSL1 counter-2
COc1cccc(C2CC(=O)N3CN(c4ccccc4F)CSC3=C2C#N)c1 (centres undefined)	1	4	8	nt	15	-3	nt	nt
Cc1ccc(C(=O)n2cnnc2N)cc1C	1	1	-5	?	44*	5	57*	-1
O=C1C=C(N2CCN(c3ccccn3)CC2)C(=O)c2c(O)ccc(O)c21	-1	nt	nt	nt	nt	2	nt	nt
CC(O)(c1ccccc1)c1nc(-c2ccc3c(c2)OCO3)cs1 (centres undefined)	0	nt	nt	nt	nt	2	nt	nt
CC(=O)C1=C(C)NC(SCc2cccc([N+](=O)[O-])c2)=C(C#N)C1c1ccco1 (centres undefined)	1	1	-2	1	32*	3	-18	0
Cc1cc(=O)[nH]c(N/N=C/c2ccc(O)c(O)c2)n1	-2	5	2	6	45*	1	21	8
COc1ccc(NC(=O)c2cccc(NC3=NC4CS(=O)(=O)CC4S3)c2)cc1Cl (centres undefined)	1	0	2	nt	3	1	nt	nt
Cc1scc(C(=O)Nn2cnnc2)c1-c1ccccc1	0	0	-3	-6	64*	2	60*	0
CCn1c2ccccc2c2nnc(SCC(N)=O)nc21	1	-2	4	9	1	0	nt	nt
Cc1cc(NS(=O)(=O)c2ccc(NC(=O)c3cnc4sccn4c3=O)cc2)nc(C)n1	-1	-1	1	2	-4	1	nt	nt
COc1cc2c(c(OC)c1OC)-c1ccc(N(C)CC(OC)OC)c(=O)cc1[C@@H](NC(C)=O)CC2	2	-1	5	6	45*	0	-32	-5
COc1ccc(C(CC(=O)c2ccccc2)C2CCCCC2=O)cc1 (centres undefined)	-1	-4	2	5	0	5	nt	nt
O=C1C(Cl)=C(N2CCOCC2)C(=O)N1c1ccccc1Cl	0	-1	17	1	25	2	nt	nt
COc1ccc2c(c1)C(O)C(CO)C(C(=O)O)C2 (centres undefined)	2	nt	nt	nt	nt	1	nt	nt
CCOC(=O)CN1C(=O)C(C)(C)Oc2ccc(C(=O)Nc3ccccc3OC)cc21	-3	15	3	4	-3	1	nt	nt
CC(C)c1ccc(/C=N/NC(=O)c2c(Cl)cnn2C)cc1	5	12	-1	12	-12	1	nt	nt
CN(C)C(=S)Nc1ccc2c(c1)OCO2	5	3	1	15	38*	-1	5	1
COc1ccc(NC(=S)c2ccc3ccccc3n2)cc1	2	46	0	10	47*	2	4	-5
N#Cc1c(/N=C/c2ccco2)sc2c1CCCCC2	5	5	1	1	35*	-1	-31	2
O=C(CSc1nc2[nH]ncc2c(=O)[nH]1)c1ccccc1	2	16	-9	-6	48*	0	40*	4
